Laboratory results taken from ChEMBL document CHEMBL4613283, “Synthesis, Antiproliferative Effect, and Topoisomerase II Inhibitory Activity of 3-Methyl-2-phenyl-1H-indoles” (2020).
Active and inactive are the calls of the source. No cut-off for these calls is given here.

What was measured:
MSTO-211H = test: Growth inhibition of human MSTO-211H cells incubated for 72 hrs by trypan blue assay; assay type: functional
Summary of the method: (§1)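 HeLa, A2780 and MSTO-211H human tumor cells; GI50 taken as the concentration (μM) inhibiting growth of 50% of cells relative to an untreated control culture; mean ± SD of at least three independent experiments.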

[1] = biological target: DNA topoisomerase 2-alpha (Homo sapiens) (UniProt P11388); test: Inhibition of recombinant human topoisomerase 2 alpha-mediated relaxation of supercoiled pBR322 DNA at 100 uM incubated for 30 mins by ethidium bromide staining based agarose gel electrophoresis method
DNA topoisomerase 2-alpha (Homo sapiens), sequence (P11388 whole entry): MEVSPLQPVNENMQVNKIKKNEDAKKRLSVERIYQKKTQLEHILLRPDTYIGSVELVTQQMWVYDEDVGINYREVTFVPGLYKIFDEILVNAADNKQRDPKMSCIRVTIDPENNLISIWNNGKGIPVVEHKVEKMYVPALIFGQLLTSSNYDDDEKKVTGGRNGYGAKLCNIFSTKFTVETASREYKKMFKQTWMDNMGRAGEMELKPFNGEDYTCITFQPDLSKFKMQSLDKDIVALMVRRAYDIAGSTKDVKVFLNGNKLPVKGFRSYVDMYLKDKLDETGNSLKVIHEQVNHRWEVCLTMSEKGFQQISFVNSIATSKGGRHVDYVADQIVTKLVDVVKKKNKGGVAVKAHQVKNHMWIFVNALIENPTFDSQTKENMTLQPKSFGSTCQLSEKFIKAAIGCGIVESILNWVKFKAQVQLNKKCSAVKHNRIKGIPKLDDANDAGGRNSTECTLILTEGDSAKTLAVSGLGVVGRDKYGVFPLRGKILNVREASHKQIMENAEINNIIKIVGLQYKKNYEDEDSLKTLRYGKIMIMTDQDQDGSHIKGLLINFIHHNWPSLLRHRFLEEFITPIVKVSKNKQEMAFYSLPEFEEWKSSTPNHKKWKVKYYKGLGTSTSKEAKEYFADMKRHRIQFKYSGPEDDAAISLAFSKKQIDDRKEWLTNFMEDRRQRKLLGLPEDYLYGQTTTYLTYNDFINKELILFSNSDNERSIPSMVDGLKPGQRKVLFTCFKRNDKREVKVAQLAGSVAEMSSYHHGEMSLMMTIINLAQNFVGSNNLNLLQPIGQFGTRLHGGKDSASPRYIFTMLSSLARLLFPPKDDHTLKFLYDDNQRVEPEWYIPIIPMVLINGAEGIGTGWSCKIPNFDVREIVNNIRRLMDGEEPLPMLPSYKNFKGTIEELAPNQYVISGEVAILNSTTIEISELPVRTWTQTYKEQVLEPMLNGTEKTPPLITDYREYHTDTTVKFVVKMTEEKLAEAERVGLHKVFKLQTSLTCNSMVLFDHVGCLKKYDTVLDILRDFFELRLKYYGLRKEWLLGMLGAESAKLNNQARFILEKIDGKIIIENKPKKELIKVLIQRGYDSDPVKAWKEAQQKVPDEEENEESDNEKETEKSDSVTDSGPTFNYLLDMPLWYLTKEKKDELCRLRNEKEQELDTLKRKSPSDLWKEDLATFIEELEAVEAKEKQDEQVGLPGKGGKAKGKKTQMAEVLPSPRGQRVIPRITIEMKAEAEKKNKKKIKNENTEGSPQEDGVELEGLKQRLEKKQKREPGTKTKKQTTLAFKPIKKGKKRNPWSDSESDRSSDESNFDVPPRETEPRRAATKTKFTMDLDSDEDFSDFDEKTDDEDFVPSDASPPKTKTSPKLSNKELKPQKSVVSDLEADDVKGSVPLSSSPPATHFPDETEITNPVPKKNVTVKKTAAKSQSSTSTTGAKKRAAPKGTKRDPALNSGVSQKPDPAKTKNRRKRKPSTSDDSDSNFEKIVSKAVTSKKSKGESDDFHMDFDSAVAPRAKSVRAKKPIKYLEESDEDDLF
Summary of the method: (§2)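 Supercoiled pBR322 plasmid incubated with human recombinant topoisomerase II without or with compound at 100 μM, or at 25 and 50 μM; m-AMSA 20 μM as reference; relaxation inhibition judged from electrophoretic pattern of supercoiled DNA versus relaxed topoisomers.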

A2780 [2] = test: Growth inhibition of human A2780 cells incubated for 72 hrs by trypan blue assay; assay type: functional; conditions: A2780, 72 h; summary of the method: as §1
HeLa = test: Growth inhibition of human HeLa cells incubated for 72 hrs by trypan blue assay; assay type: functional; summary of the method: as §1
A2780 [3] = test: Induction of apoptosis in human A2780 cells assessed as depolarization of mitochondrial membrane potential at 10 uM incubated for 28 hrs by JC-1 staining based flow cytometry (reference value: 3.8 %); assay type: functional
Summary of the method: (§3)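 A2780 cells exposed 28 h to increasing concentrations versus untreated control, stained with JC-1 and analysed by flow cytometry; mitochondrial potential read as red aggregate versus green monomer fluorescence; percentages of cells with polarized and depolarized mitochondria reported.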

A2780 [4] = test: Induction of apoptosis in human A2780 cells assessed as decrease of mitochondrial membrane potential incubated for 28 hrs by JC-1 staining based flow cytometry
[5] = biological target: DNA topoisomerase 2-alpha (Homo sapiens) (UniProt P11388); test: Inhibition of recombinant human topoisomerase 2 alpha-mediated relaxation of supercoiled pBR322 DNA at 25 uM incubated for 30 mins by ethidium bromide staining based agarose gel electrophoresis method; summary of the method: as §2
A2780 [6] = test: Induction of apoptosis in human A2780 cells assessed as polarization of mitochondrial membrane potential at 50 uM incubated for 28 hrs by JC-1 staining based flow cytometry (reference value: 96.1 %); assay type: functional; summary of the method: as §3
A2780 [7] = test: Induction of apoptosis in human A2780 cells assessed as increase in sub-G0 accumulation at 50 uM incubated for 28 hrs by propidium iodide staining based flow cytometry relative to control; assay type: functional
Summary of the method: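 A2780 cells treated 28 h at 10 and 50 μM alongside untreated control, stained with propidium iodide, DNA content per cell measured by flow cytometry; apoptotic fraction taken as sub-G0 (hypodiploid) peak.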

A2780 [8] = test: Induction of apoptosis in human A2780 cells assessed as depolarization of mitochondrial membrane potential at 50 uM incubated for 28 hrs by JC-1 staining based flow cytometry (reference value: 3.8 %); assay type: functional; summary of the method: as §3
[9] = biological target: DNA topoisomerase 2-alpha (Homo sapiens) (UniProt P11388); test: Inhibition of recombinant human topoisomerase 2 alpha-mediated relaxation of supercoiled pBR322 DNA at 50 uM incubated for 30 mins by ethidium bromide staining based agarose gel electrophoresis method relative to control; summary of the method: as §2
[10] = biological target: DNA topoisomerase 2-alpha (Homo sapiens) (UniProt P11388); test: Inhibition of recombinant human topoisomerase 2 alpha-mediated relaxation of supercoiled pBR322 DNA at 50 uM incubated for 30 mins by ethidium bromide staining based agarose gel electrophoresis method; summary of the method: as §2
A2780 [11] = test: Induction of apoptosis in human A2780 cells assessed as polarization of mitochondrial membrane potential at 10 uM incubated for 28 hrs by JC-1 staining based flow cytometry (reference value: 96.1 %); assay type: functional; summary of the method: as §3
[12] = biological target: DNA topoisomerase 2-alpha (Homo sapiens) (UniProt P11388); test: Inhibition of recombinant human topoisomerase 2 alpha-mediated relaxation of supercoiled pBR322 DNA at 100 uM incubated for 30 mins by ethidium bromide staining based agarose gel electrophoresis method relative to control; summary of the method: as §2

Structure (SMILES)	GI50 (MSTO-211H) [µM]	inhibition [1]	GI50 (A2780 [2]) [µM]	GI50 (HeLa) [µM]	also measured
Cc1c(-c2ccc(O)cc2)n(CC(=O)O)c2ccccc12	> 20	inactive	> 20	> 20	–
Cc1c(-c2ccc(O)cc2)n(CCCCOc2ccccc2)c2ccccc12	3.3	Active	3.1	11	–
COc1cc(NS(C)(=O)=O)ccc1Nc1c2ccccc2nc2ccccc12 [AMSACRINE]	0.019	–	0.027	0.031	–
CCCn1c(-c2ccc(O)c(O)c2)c(C)c2cc(O)ccc21	> 20	Active	8.4	> 20	–
Cc1c(-c2ccc(O)c(O)c2)n(CCCOc2ccccc2)c2ccc(O)cc12	7.1	Active	7.4	18	–
Cc1c(-c2ccc(O)cc2)n(CCOc2ccccc2)c2ccc(O)cc12	7.6	Active	4.7	15	–
Cc1c(-c2ccc(O)c(O)c2)n(CCCCOc2ccccc2)c2ccc(O)cc12	3.4	Active	4.3	10	–
CCCn1c(-c2ccc(O)cc2)c(C)c2ccccc21	7.1	inactive	9	> 20	–
Cc1c(-c2ccc(OC(=O)c3c[nH]cn3)cc2)[nH]c2ccccc12	> 20	–	> 20	> 20	–
Cc1c(-c2ccc(O)c(O)c2)n(C)c2ccc(O)cc12	> 20	inactive	14	> 20	–
Cc1c(-c2ccc(O)cc2)n(CCCOc2ccccc2)c2ccc(O)cc12	2.4	Active	2.2	4.4	Activity (A2780 [3]): 12.6%; Activity (A2780 [4]): Dose-dependent effect; inhibition [5]: Active; Activity (A2780 [6]): 57.7%; Activity (A2780 [7]): 30%; Activity (A2780 [8]): 42.2%; inhibition [9]: 100%; inhibition [10]: Active; Activity (A2780 [11]): 87%
O=c1c(O)c(-c2ccc(O)c(O)c2)oc2cc(O)cc(O)c12 [QUERCETIN]	> 20	–	19.7	17.7	–
CCOC(=O)Cn1c(-c2ccc(O)cc2)c(C)c2ccccc21	> 20	inactive	13	> 20	–
CCCn1c(-c2ccc(O)cc2)c(C)c2cc(O)ccc21	2.9	Active	2.3	7.9	–
COc1ccc2c(c1)c(C)c(-c1ccc(OC)c(OC)c1)n2CCCCOc1ccccc1	13	inactive	17	> 20	–
Cc1ncsc1C(=O)Oc1ccc(-c2[nH]c3ccccc3c2C)cc1	> 20	–	13	> 20	–
Cc1c(-c2ccc(O)cc2)[nH]c2ccc(O)cc12	> 20	Active	11	16	inhibition [5]: inactive; inhibition [10]: inactive
Cc1c(-c2ccc(O)c(O)c2)[nH]c2ccc(O)cc12	> 20	–	2.2	> 20	inhibition [5]: Active; inhibition [12]: 100%; inhibition [10]: Active
Cc1c(-c2ccc(O)cc2)[nH]c2ccccc12	> 20	–	> 20	> 20	–
Cc1c(-c2ccc(O)cc2)n(CCCCOc2ccccc2)c2ccc(O)cc12	2.9	Active	2	4	–
